{
  "source": "ChEMBL document CHEMBL1158358",
  "about": "“Synthesis, antimicrobial and cytotoxic activities of some 5-arylidene-4-thioxo-thiazolidine-2-ones” (Eur J Med Chem, 2009)",
  "type_in_all_cases": "functional",
  "key": {"[1]": {"test_system": "Staphylococcus aureus", "experiment": "Antimicrobial activity against multidrug-resistant Staphylococcus aureus H.C. 20794 isolate after 20 hrs by twofold serial dilution technique", "details": "H.C. 20794, 20 h", "how_it_was_run": "(§1)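 Twofold serial dilution MIC in agar plates against Gram-positive strains and multidrug-resistant clinical isolates. Inoculum applied was 10⁵ CFU/plate. Plates with culture medium plus DMSO served as negative control. MIC was read after incubation at 35 °C for 20 h.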"}, "[2]": {"test_system": "Staphylococcus aureus", "experiment": "Antimicrobial activity against Staphylococcus aureus UFPEDA 01 after 20 hrs by twofold serial dilution technique", "details": "UFPEDA 01, 20 h", "how_it_was_run": "as §1"}, "[3]": {"test_system": "Staphylococcus", "experiment": "Antimicrobial activity against coagulase-negative Staphylococcus H.A.M. 278 isolate after 20 hrs by twofold serial dilution technique", "details": "H.A.M. 278, 20 h", "how_it_was_run": "(§2)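 MIC was determined by twofold serial dilution. Bacteria were tested in plates at 10⁵ CFU/plate and read after 20 h. C. albicans was tested in tubes at 10³ CFU/tube and read after 48 h. All incubations were at 35 °C. Medium plus DMSO served as the negative control.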"}, "[4]": {"test_system": "Staphylococcus aureus", "experiment": "Antimicrobial activity against multidrug-resistant Staphylococcus aureus H.C. 20905 isolate after 20 hrs by twofold serial dilution technique", "details": "H.C. 20905, 20 h", "how_it_was_run": "as §1"}, "[5]": {"test_system": "Staphylococcus aureus", "experiment": "Antimicrobial activity against multidrug-resistant Staphylococcus aureus H.C. 20489 isolate after 20 hrs by twofold serial dilution technique", "details": "H.C. 20489, 20 h", "how_it_was_run": "as §1"}, "[6]": {"test_system": "Enterococcus faecalis", "experiment": "Antimicrobial activity against Enterococcus faecalis UFPEDA 138 after 20 hrs by twofold serial dilution technique", "details": "UFPEDA 138, 20 h", "how_it_was_run": "as §2"}, "[7]": {"test_system": "Enterococcus faecalis", "experiment": "Antimicrobial activity against multidrug-resistant Enterococcus faecalis H.C. 24708 isolate after 20 hrs by twofold serial dilution technique", "details": "H.C. 24708, 20 h", "how_it_was_run": "as §1"}, "[8]": {"test_system": "Bacillus subtilis", "experiment": "Antimicrobial activity against Bacillus subtilis UFPEDA 16 after 20 hrs by twofold serial dilution technique", "details": "UFPEDA 16, 20 h", "how_it_was_run": "as §2"}, "[9]": {"test_system": "Enterococcus faecalis", "experiment": "Antimicrobial activity against multidrug-resistant Enterococcus faecalis H.C. 21752 isolate after 20 hrs by twofold serial dilution technique", "details": "H.C. 21752, 20 h", "how_it_was_run": "as §1"}, "[10]": {"test_system": "Mycolicibacterium smegmatis", "experiment": "Antimicrobial activity against Mycobacterium smegmatis UFPEDA 71 after 20 hrs by twofold serial dilution technique", "details": "UFPEDA 71, 20 h", "how_it_was_run": "as §2"}, "[11]": {"test_system": "Staphylococcus aureus", "experiment": "Antimicrobial activity against multidrug-resistant Staphylococcus aureus H.C. 20981 isolate after 20 hrs by twofold serial dilution technique", "details": "H.C. 20981, 20 h", "how_it_was_run": "as §1"}, "[12]": {"test_system": "Micrococcus luteus", "experiment": "Antimicrobial activity against Micrococcus luteus UFPEDA 06 after 20 hrs by twofold serial dilution technique", "details": "UFPEDA 06, 20 h", "how_it_was_run": "as §2"}, "[13]": {"test_system": "Staphylococcus aureus", "experiment": "Antimicrobial activity against multidrug-resistant Staphylococcus aureus H.C. 21141 isolate after 20 hrs by twofold serial dilution technique", "details": "H.C. 21141, 20 h", "how_it_was_run": "as §1"}, "[14]": {"test_system": "Staphylococcus", "experiment": "Antimicrobial activity against coagulase-negative Staphylococcus H.A.M. 338 isolate after 20 hrs by twofold serial dilution technique", "details": "H.A.M. 338, 20 h", "how_it_was_run": "as §2"}, "[15]": {"test_system": "Staphylococcus aureus", "experiment": "Antimicrobial activity against multidrug-resistant Staphylococcus aureus H.C. 21036 isolate after 20 hrs by twofold serial dilution technique", "details": "H.C. 21036, 20 h", "how_it_was_run": "as §1"}, "[16]": {"test_system": "Enterococcus faecalis", "experiment": "Antimicrobial activity against multidrug-resistant Enterococcus faecalis H.C. 24962 isolate after 20 hrs by twofold serial dilution technique", "details": "H.C. 24962, 20 h", "how_it_was_run": "as §1"}, "[17]": {"test_system": "Enterococcus faecalis", "experiment": "Antimicrobial activity against multidrug-resistant Enterococcus faecalis H.C. 21944 isolate after 20 hrs by twofold serial dilution technique", "details": "H.C. 21944, 20 h", "how_it_was_run": "as §1"}, "[18]": {"test_system": "Pseudomonas aeruginosa", "experiment": "Antimicrobial activity against Pseudomonas aeruginosa UFPEDA 39 at 300 ug/disk after 24 hrs by disk diffusion method", "details": "UFPEDA 39, 24 h, read-out: IZ", "how_it_was_run": "(§3)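 Preliminary screen by disk diffusion. Paper disks (6 mm) holding 300 µg of compound were placed on agar plates inoculated with a standardized microbial suspension. DMSO-only disks served as negative controls. A mean inhibition zone below 7 mm was scored as no sensitivity. Values are means, n = 3.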"}, "[19]": {"test_system": "Mycolicibacterium smegmatis", "experiment": "Antimicrobial activity against Mycobacterium smegmatis UFPEDA 71 at 300 ug/disk after 24 hrs by disk diffusion method", "details": "UFPEDA 71, 24 h, read-out: IZ", "how_it_was_run": "as §3"}, "[20]": {"test_system": "Enterococcus faecalis", "experiment": "Antimicrobial activity against Enterococcus faecalis UFPEDA 138 at 300 ug/disk after 24 hrs by disk diffusion method", "details": "UFPEDA 138, 24 h, read-out: IZ", "how_it_was_run": "as §3"}, "[21]": {"test_system": "Micrococcus luteus", "experiment": "Antimicrobial activity against Micrococcus luteus UFPEDA 06 at 300 ug/disk after 24 hrs by disk diffusion method", "details": "UFPEDA 06, 24 h, read-out: IZ", "how_it_was_run": "as §3"}, "[22]": {"test_system": "Staphylococcus aureus", "experiment": "Antimicrobial activity against Staphylococcus aureus UFPEDA 01 at 300 ug/disk after 24 hrs by disk diffusion method", "details": "UFPEDA 01, 24 h, read-out: IZ", "how_it_was_run": "as §3"}, "[23]": {"test_system": "Candida albicans", "experiment": "Antimicrobial activity against Candida albicans UFPEDA 1007 at 300 ug/disk after 48 hrs by disk diffusion method", "details": "UFPEDA 1007, 48 h, read-out: IZ", "how_it_was_run": "as §3"}, "[24]": {"test_system": "Bacillus subtilis", "experiment": "Antimicrobial activity against Bacillus subtilis UFPEDA 16 at 300 ug/disk after 24 hrs by disk diffusion method", "details": "UFPEDA 16, 24 h, read-out: IZ", "how_it_was_run": "as §3"}, "[25]": {"test_system": "Serratia marcescens", "experiment": "Antimicrobial activity against Serratia marcescens UFPEDA 398 at 300 ug/disk after 24 hrs by disk diffusion method", "details": "UFPEDA 398, 24 h, read-out: IZ", "how_it_was_run": "as §3"}, "[26]": {"test_system": "Escherichia coli", "experiment": "Antimicrobial activity against Escherichia coli UFPEDA 224 at 300 ug/disk after 24 hrs by disk diffusion method", "details": "UFPEDA 224, 24 h, read-out: IZ", "how_it_was_run": "as §3"}},
  "data": [
    {"smiles": "CC1=C(C(=O)O)N2C(=O)[C@@H](NC(=O)[C@H](N)c3ccccc3)[C@H]2SC1", "note": "[CEPHALEXIN ANHYDROUS]", "values": [
      {"measurement": "MIC", "setting": "[1]", "value": 4, "unit": "µg/mL"},
      {"measurement": "MIC", "setting": "[2]", "value": "≤ 1", "unit": "µg/mL"},
      {"measurement": "MIC", "setting": "[3]", "value": 128, "unit": "µg/mL"},
      {"measurement": "MIC", "setting": "[4]", "value": "> 128", "unit": "µg/mL"},
      {"measurement": "MIC", "setting": "[5]", "value": 2, "unit": "µg/mL"},
      {"measurement": "MIC", "setting": "[6]", "value": 64, "unit": "µg/mL"},
      {"measurement": "MIC", "setting": "[7]", "value": 64, "unit": "µg/mL"},
      {"measurement": "MIC", "setting": "[8]", "value": "≤ 1", "unit": "µg/mL"},
      {"measurement": "MIC", "setting": "[9]", "value": 64, "unit": "µg/mL"},
      {"measurement": "MIC", "setting": "[10]", "value": "> 128", "unit": "µg/mL"},
      {"measurement": "MIC", "setting": "[11]", "value": 8, "unit": "µg/mL"},
      {"measurement": "MIC", "setting": "[12]", "value": "≤ 1", "unit": "µg/mL"},
      {"measurement": "MIC", "setting": "[13]", "value": 2, "unit": "µg/mL"},
      {"measurement": "MIC", "setting": "[14]", "value": 128, "unit": "µg/mL"},
      {"measurement": "MIC", "setting": "[15]", "value": "> 128", "unit": "µg/mL"},
      {"measurement": "MIC", "setting": "[16]", "value": 64, "unit": "µg/mL"},
      {"measurement": "MIC", "setting": "[17]", "value": 64, "unit": "µg/mL"}
    ]},
    {"smiles": "O=C1CSC(=O)N1", "note": "[THIAZOLIDINEDIONE]", "values": [
      {"measurement": "zone of inhibition at 300 µg/disc", "setting": "[18]", "value": "< 7", "unit": "mm"},
      {"measurement": "zone of inhibition at 300 µg/disc", "setting": "[19]", "value": "< 7", "unit": "mm"},
      {"measurement": "zone of inhibition at 300 µg/disc", "setting": "[20]", "value": "< 7", "unit": "mm"},
      {"measurement": "zone of inhibition at 300 µg/disc", "setting": "[21]", "value": "< 7", "unit": "mm"},
      {"measurement": "zone of inhibition at 300 µg/disc", "setting": "[22]", "value": "< 7", "unit": "mm"},
      {"measurement": "zone of inhibition at 300 µg/disc", "setting": "[23]", "value": "< 7", "unit": "mm"},
      {"measurement": "zone of inhibition at 300 µg/disc", "setting": "[24]", "value": "< 7", "unit": "mm"},
      {"measurement": "zone of inhibition at 300 µg/disc", "setting": "[25]", "value": "< 7", "unit": "mm"},
      {"measurement": "zone of inhibition at 300 µg/disc", "setting": "[26]", "value": "< 7", "unit": "mm"}
    ]}
  ]
}
